Experimental data: ChEMBL document CHEMBL4316598, “Synthesis, antiproliferative and apoptosis induction potential activities of novel bis(indolyl)hydrazide-hydrazone derivatives” (Bioorg Med Chem, 2019)
Calls of active or inactive are those of the source. No cut-off for these calls is given here.

What was measured:
MCF7 [1] = assay: Cytotoxicity against human MCF7 cells assessed as reduction in cell viability after 4 hrs by MTT assay; format: functional, cell-based
Summary of the method: (§1)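 MTT: 10,000–20,000 cells/well attached for 16 h, then washed twice with serum-free RPMI. Treated with 1–200 µM for 4 h, 3 parallel runs per concentration. MTT added for 2 h; medium partly removed and isopropanol added. A590 read. Viability = (A treated − A doxorubicin)/(A medium − A doxorubicin)×100. Mean of three experiments, triplicate wells each.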

HEK293 = assay: Cytotoxicity against HEK293 cells assessed as reduction in cell viability after 4 hrs by MTT assay; format: cell-based, Homo sapiens; details: Homo sapiens, HEK293, 4 h; read-out: IC50; summary of the method: as §1
MCF7 [2] = assay: Induction of apoptosis in human MCF7 cells assessed as late apoptotic cells at 1 uM after 8 hrs by annexin-V FITC/propidium iodide staining based flow cytometric analysis relative to control; format: functional
Summary of the method: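 Cells were grown in DMEM with 10% heat-inactivated FBS at 37 °C and 5% CO₂, then plated at 500,000 cells/well in 24-well plates. They were treated from a DMSO stock (DMSO ≤0.1%) for 8, 12 or 16 h. After a PBS wash, cells were resuspended in binding buffer (10 mM HEPES pH 7.4, 2.5 mM CaCl₂, 140 mM NaCl, 0.1% BSA), stained 40 min with FITC-annexin V, then with PI, and run on the flow cytometer immediately. Values are the mean of three independent experiments.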

Homo sapiens = organism: Homo sapiens; assay: Inhibition of PKA phosphorylation (unknown origin) at 50 uM after 5 to 60 mins by bioluminescence assay relative to control
Summary of the method: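 Kinase activity measured with compound at 1, 5, 10 and 50 μM, using a Kinase Reaction Rate Kit. Phosphorylation was followed by bioluminescent monitoring of ATP consumption, with light read at 5 min and 1 h. Staurosporine served as positive control. Data given as % kinase inhibition (% of control activity), from two separate experiments.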

HeLa = assay: Effect on mitochondrial membrane potential in human HeLa cells assessed as shift change at 5 uM after 1 hrs by Rhodamine 123 dye-based fluorescence assay; format: functional, cell-based
Summary of the method: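 Mitochondrial potential: HeLa or MCF-7 cells treated with 5 µM (final) for 1, 2, 4 and 8 h. Rhodamine 123 added, cells incubated 30 min at 37 °C, washed with PBS, and analysed by flow cytometry. Fluorescence histogram shift is compared with control.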

MCF7 [3] = assay: Induction of caspase-dependent apoptosis in human MCF7 cells assessed as activation of caspase-7 at 1 to 3 uM after 24 hrs by Western blot analysis; format: functional, cell-based
Summary of the method: (§2)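 Cells were treated at 1, 3 and 5 µM for 24 h at 37 °C. Lysis was in ice-cold Triton X-100 buffer with protease and phosphatase inhibitors; nuclear proteins were extracted separately. Protein was quantified by BCA. Lysates were separated by electrophoresis, transferred to nitrocellulose and blocked in non-fat milk for 1 h. Primary antibody was applied overnight at 4 °C and secondary for 1 h at 28 °C. Detection was by enhanced chemiluminescence.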

MCF7 [4] = assay: Induction of apoptosis in human MCF7 cells assessed as change in Bid level at 1 to 3 uM after 24 hrs by Western blot analysis; format: functional, cell-based; summary of the method: as §2
[5] = molecular target: c-Jun N-terminal kinase, JNK (Homo sapiens) (UniProt P45983+P53779+P45984); assay: Activation of JNK phosphorylation in human MCF7 cells assessed as increase in ratio of phosphorylated JNK to total JNK level at 5 uM by ELISA; format: cell-based
Summary of the method: (§3)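 Cell-based ELISA: HeLa or MCF-7 cells (20×10^3/well) grown overnight at 37 °C, 5% CO2, treated with 5 μM, then fixed and blocked. Probed with rabbit anti-total and anti-phospho P38, JNK or ERK1/2 (1:100), then HRP anti-rabbit IgG. Result is the phospho/total ratio; inhibitor arms use […], […] or SP600125. n=3.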

[6] = molecular target: MAP kinase p38 (Homo sapiens) (UniProt O15264+Q15759+Q16539+P53778); assay: Activation of MAPK p38 phosphorylation in human MCF7 cells assessed as increase in ratio of phosphorylated p38 to total p38 level at 5 uM in presence of p38 kinase inhibitor […] by ELISA; format: cell-based; summary of the method: as §3

Cn1cc(/C=N\NC(=O)c2cn(C)c3ccc(Br)cc23)c2ccccc21
Activity (MCF7 [1]): Dose-dependent effect | IC50 (MCF7 [1]; Homo sapiens, MCF7, 4 h, read-out: IC50): 1190 nM | IC50 (HEK293): > 200000 nM | Activity (MCF7 [2]): 4.01% | inhibition (Homo sapiens): 45% | Activity (HeLa): Active | Activity (MCF7 [3]): inactive | Activity (MCF7 [4]): inactive | Activity [5]: Active | Activity [6]: inactive
